Data published in ChEMBL document CHEMBL2412964, “Discovery of novel tetrahydro-pyrazolo [4,3-c] pyridines for the treatment of neuropathic pain: synthesis and neuropharmacology” (Eur J Med Chem, 2013).

Columns and labels:
[1] = system: Rattus norvegicus; test: Antinociceptive activity in Wistar rat chronic constriction injury model assessed as reversal of spontaneous pain response at 100 mg/kg, ip after 120 mins (reference value: 4.5 +/- 0.2%); assay type: functional; conditions: route intraperitoneal
[2] = system: Rattus norvegicus; test: Antinociceptive activity in Wistar rat partial sciatic nerve ligation model assessed as reversal of spontaneous pain response at 100 mg/kg, ip after 60 mins (reference value: 2.9 +/- 0.3%); assay type: functional; conditions: route intraperitoneal
[3] = system: Mus musculus; test: Antinociceptive activity in Swiss albino mouse assessed as inhibition of formalin-induced flinching at 100 mg/kg administered 30 mins prior to test measured up to 5 mins relative to control; assay type: functional
[4] = system: Mus musculus; test: Antinociceptive activity in Swiss albino mouse assessed as inhibition of formalin-induced flinching at 100 mg/kg administered 30 mins prior to test measured for 10 to 30 mins relative to control; assay type: functional
[5] = system: Rattus norvegicus; test: Antinociceptive activity in Wistar rat partial sciatic nerve ligation model assessed as reversal of mechanical allodynia at 100 mg/kg, ip after 120 mins (reference value: 2.9 +/- 0.3%); assay type: functional; conditions: route intraperitoneal
[6] = system: Rattus norvegicus; test: Antinociceptive activity in Wistar rat partial sciatic nerve ligation model assessed as reversal of tactile allodynia at 100 mg/kg, ip after 60 mins (reference value: 12.5 +/- 1.2%); assay type: functional; conditions: route intraperitoneal
[7] = system: Rattus norvegicus; test: Antinociceptive activity in Wistar rat chronic constriction injury model assessed as reversal of cold allodynia at 100 mg/kg, ip after 120 mins (reference value: 5.4 +/- 1.9%); assay type: functional; conditions: route intraperitoneal
[8] = system: Rattus norvegicus; test: Antinociceptive activity in Wistar rat chronic constriction injury model assessed as reversal of spontaneous pain response at 100 mg/kg, ip after 60 mins (reference value: 4.6 +/- 0.6%); assay type: functional; conditions: route intraperitoneal
[9] = system: Rattus norvegicus; test: Antinociceptive activity in Wistar rat chronic constriction injury model assessed as reversal of tactile allodynia at 100 mg/kg, ip after 120 mins (reference value: 4.1 +/- 2.1%); assay type: functional; conditions: route intraperitoneal
[10] = system: Mus musculus; test: Neurotoxicity in Swiss albino mouse assessed as minimal motor impairment at 300 mg/kg after 0.5 hrs by rotarod test; assay type: toxicity, organism-based; set-up: dose 300 mg/kg; conditions: in vivo
In short: (§1)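 Swiss albino mice of either sex, 20-25 g, dosed at 30, 100 and 300 mg/kg, three per group. Minimal motor impairment scored by rotarod at 0.5 and 4.0 h after dosing. Reported value is the lowest dose giving impairment in half or more of the mice.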

[11] = system: Rattus norvegicus; test: Antinociceptive activity in Wistar rat partial sciatic nerve ligation model assessed as reversal of cold allodynia at 100 mg/kg, ip after 60 mins (reference value: 2.5 +/- 0.3%); assay type: functional; conditions: route intraperitoneal
[12] = system: Rattus norvegicus; test: Antinociceptive activity in Wistar rat chronic constriction injury model assessed as reversal of mechanical allodynia at 100 mg/kg, ip after 30 mins (reference value: 4.7 +/- 2.1%); assay type: functional; conditions: route intraperitoneal
[13] = system: Rattus norvegicus; test: Antinociceptive activity in Wistar rat chronic constriction injury model assessed as reversal of spontaneous pain response at 100 mg/kg, ip after 30 mins (reference value: 8.9 +/- 4.6%); assay type: functional; conditions: route intraperitoneal
[14] = system: Rattus norvegicus; test: Antinociceptive activity in Wistar rat partial sciatic nerve ligation model assessed as reversal of mechanical allodynia at 100 mg/kg, ip after 30 mins (reference value: 2.9 +/- 0.3%); assay type: functional; conditions: route intraperitoneal
[15] = system: Rattus norvegicus; test: Antinociceptive activity in Wistar rat chronic constriction injury model assessed as reversal of cold allodynia at 100 mg/kg, ip after 30 mins (reference value: 0.6 +/- 2.7%); assay type: functional; conditions: route intraperitoneal
[16] = system: Rattus norvegicus; test: Antinociceptive activity in Wistar rat chronic constriction injury model assessed as reversal of tactile allodynia at 100 mg/kg, ip after 30 mins (reference value: 3.4 +/- 0.8%); assay type: functional; conditions: route intraperitoneal
[17] = system: Rattus norvegicus; test: Antinociceptive activity in Wistar rat partial sciatic nerve ligation model assessed as reversal of cold allodynia at 100 mg/kg, ip after 120 mins (reference value: 1.5 +/- 0.5%); assay type: functional; conditions: route intraperitoneal
[18] = system: Rattus norvegicus; test: Antinociceptive activity in Wistar rat partial sciatic nerve ligation model assessed as reversal of spontaneous pain response at 100 mg/kg, ip after 30 mins (reference value: 3.2 +/- 0.3%); assay type: functional; conditions: route intraperitoneal
[19] = system: Rattus norvegicus; test: Antinociceptive activity in Wistar rat partial sciatic nerve ligation model assessed as reversal of spontaneous pain response at 100 mg/kg, ip after 120 mins (reference value: 1.2 +/- 0.1%); assay type: functional; conditions: route intraperitoneal
[20] = system: Mus musculus; test: Antinociceptive activity in Swiss albino mouse assessed as inhibition of acetic acid-induced writhing at 100 mg/kg administered 30 mins prior to acetic acid-challenge measured for 30 mins relative to control; assay type: functional
In short: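 Swiss albino mice (20–25 g, either sex); writhing induced by i.p. 0.1 mL of 2.0% v/v acetic acid given half an hour after test compound dosing.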

[21] = system: Mus musculus; test: Neurotoxicity in Swiss albino mouse assessed as minimal motor impairment at 300 mg/kg after 4 hrs by rotarod test; assay type: toxicity, organism-based; set-up: dose 300 mg/kg; conditions: in vivo; in short: as §1
[22] = system: Rattus norvegicus; test: Antinociceptive activity in Wistar rat partial sciatic nerve ligation model assessed as reversal of cold allodynia at 100 mg/kg, ip after 30 mins (reference value: 4.1 +/- 1.0%); assay type: functional; conditions: route intraperitoneal
[23] = system: Rattus norvegicus; test: Antinociceptive activity in Wistar rat chronic constriction injury model assessed as reversal of mechanical allodynia at 100 mg/kg, ip after 60 mins (reference value: 4.9 +/- 1.0%); assay type: functional; conditions: route intraperitoneal
[24] = system: Rattus norvegicus; test: Antinociceptive activity in Wistar rat chronic constriction injury model assessed as reversal of cold allodynia at 100 mg/kg, ip after 60 mins (reference value: 6.3 +/- 1.9%); assay type: functional; conditions: route intraperitoneal
[25] = system: Rattus norvegicus; test: Antinociceptive activity in Wistar rat partial sciatic nerve ligation model assessed as reversal of mechanical allodynia at 100 mg/kg, ip after 60 mins (reference value: 2.8 +/- 0.3%); assay type: functional; conditions: route intraperitoneal
[26] = system: Rattus norvegicus; test: Antinociceptive activity in Wistar rat chronic constriction injury model assessed as reversal of tactile allodynia at 100 mg/kg, ip after 60 mins (reference value: 1.3 +/- 0.3%); assay type: functional; conditions: route intraperitoneal
[27] = system: Rattus norvegicus; test: Antinociceptive activity in Wistar rat partial sciatic nerve ligation model assessed as reversal of tactile allodynia at 100 mg/kg, ip after 30 mins (reference value: 7.7 +/- 0.7%); assay type: functional; conditions: route intraperitoneal
[28] = system: Rattus norvegicus; test: Antinociceptive activity in Wistar rat chronic constriction injury model assessed as reversal of mechanical allodynia at 100 mg/kg, ip after 120 mins (reference value: 5.3 +/- 0.5%); assay type: functional; conditions: route intraperitoneal
[29] = system: Rattus norvegicus; test: Antinociceptive activity in Wistar rat partial sciatic nerve ligation model assessed as reversal of tactile allodynia at 100 mg/kg, ip after 120 mins relative to control; assay type: functional; conditions: route intraperitoneal

| SMILES | Activity [1] [%] | Activity [2] [%] | Activity [5] [%] | Activity [6] [%] | Activity [7] [%] | Activity [8] [%] | Activity [9] [%] | Activity [11] [%] | Activity [12] [%] | Activity [13] [%] | Activity [14] [%] | Activity [15] [%] | Activity [16] [%] | Activity [17] [%] | Activity [18] [%] | Activity [19] [%] | Activity [22] [%] | Activity [23] [%] | Activity [24] [%] | Activity [25] [%] | further results |
| --- | --- | --- | --- | --- | --- | --- | --- | --- | --- | --- | --- | --- | --- | --- | --- | --- | --- | --- | --- | --- | --- |
| CCN1CCc2c(c(C(C)(C)C)nn2C(=O)Nc2cccc(C(F)(F)F)c2)C1 | 75.2 | 42.2 | 45.8 | 13 | 9.3 | 65.6 | 9.9 | 19.1 | 3.6 | 89.5 | 52.8 | 55.6 | 6.7 | 15 | 87.3 | 19.8 | 52.7 | 12.2 | 35 | 59.5 | inhibition in vivo at 100 mg/kg [3]: 2.6%; inhibition in vivo at 100 mg/kg [4]: 55.1%; Activity [10]: Non-toxic; inhibition in vivo at 100 mg/kg [20]: 61.4%; Activity [21]: Non-toxic; Activity [26]: 13.7%; Activity [27]: 24.7%; Activity [28]: 12.1%; Activity [29]: 13% |
| NCC1(CC(=O)O)CCCCC1 [GABAPENTIN] | 88.8 | 94.2 | 55.8 | 56.1 | 35.6 | 91.2 | 50.7 | 58.2 | 92.9 | 71.2 | 86.2 | 58 | 35.4 | 32.1 | 92.9 | 82.4 | 54.1 | 78.6 | 42.9 | 91.3 | Activity [26]: 59.4%; Activity [27]: 43.1%; Activity [28]: 75.7%; Activity [29]: 58.5% |
| CCN1CCc2c(c(C)nn2C(=O)Nc2ccc(F)cc2F)C1 | 72.8 | 28.2 | 63.3 | 41.7 | 40.6 | 63.6 | 67 | 35.4 | 62.1 | 69.3 | 62.1 | 72.7 | 39.3 | 40 | 59.2 | 14.7 | 58.7 | 58.9 | 53.1 | 58.9 | inhibition in vivo at 100 mg/kg [3]: 7.8%; inhibition in vivo at 100 mg/kg [4]: 14.3%; Activity [10]: Non-toxic; inhibition in vivo at 100 mg/kg [20]: 76.3%; Activity [21]: Non-toxic; Activity [26]: 69.6%; Activity [27]: 58.3%; Activity [28]: 63.3%; Activity [29]: 39.2% |
| CCN1CCc2c(c(C)nn2C(=O)Nc2ccc(Br)cc2)C1 | 63.6 | 60.8 | 40 | 58.3 | 32.6 | 65.1 | 57.7 | 43.7 | 83.3 | 73.9 | 50 | 67.4 | 57.7 | 41.5 | 56.7 | 41.3 | 59.7 | 66.7 | 38.1 | 70 | inhibition in vivo at 100 mg/kg [3]: 1.7%; inhibition in vivo at 100 mg/kg [4]: 81.6%; Activity [10]: Non-toxic; inhibition in vivo at 100 mg/kg [20]: 59.7%; Activity [21]: Non-toxic; Activity [26]: 70.5%; Activity [27]: 58.3%; Activity [28]: 61.1%; Activity [29]: 29.2% |
| CCN1CCc2c(c(C(C)(C)C)nn2C(=O)Nc2cc(C)ccc2F)C1 | 53.9 | 9.9 | 8.8 | 12.2 | 12 | 20.5 | 4.5 | 16.4 | 13.8 | 14.4 | 12.1 | 3.4 | 19.7 | 19.3 | 15.5 | 7.5 | 19.3 | 12.7 | 7.1 | 12.1 | inhibition in vivo at 100 mg/kg [3]: 7%; inhibition in vivo at 100 mg/kg [4]: 60.5%; Activity [10]: Non-toxic; inhibition in vivo at 100 mg/kg [20]: 17.5%; Activity [21]: Non-toxic; Activity [26]: 12.2%; Activity [27]: 12.2%; Activity [28]: 8.8%; Activity [29]: 4.5% |
